The structures appear in SMILES notation.

A short description of data set [1]: Drug metabolism in human kidney microsomes assessed as N-glucuronide-triclocarban formation incubated for 5 mins prior to UDPGA addition measured after 30 mins by LC-UV-ESI-MS/MS analysis. Format: ADME. Particulars: 0.5 h. A digest of the protocol:
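Pooled human kidney or liver microsomes (liver: 25 mixed-gender donors), 5 µg protein, in 200 µL 100 mM potassium phosphate pH 7.4. Alamethicin pre-treated on ice 15 min. Final 10 µM TCC (2% DMSO), with 10 mM MgCl2 and 10 mM saccharolactone, preincubated 5 min at 37 °C. Started with UDPGA (20 mM stock). Sampled at 5, 10, 15 and 30 min into ACN containing 1 µM DCC internal standard.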

Data set [2] can be described thus: Drug metabolism in B6C3F1 mouse liver microsomes assessed as N-glucuronide-triclocarban formation incubated for 5 mins prior to UDPGA addition measured after 5 to 30 mins by LC-UV analysis. The data set is classed as ADME. In a few lines:
(§1)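 Microsomes or UGT Supersomes (5 µg protein) were held 15 min on ice with alamethicin in 100 mM potassium phosphate pH 7.4. TCC was added at 10 µM (2% DMSO) with 10 mM MgCl2 and 10 mM saccharolactone, pre-warmed 5 min at 37 °C, then started with UDPGA. Samples at 5, 10, 15 and 30 min were quenched in ACN. Product was read by LC-UV at 265 nm; rate came from regression over time, three incubations.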

Data set [3] concerns the target T1, UDP-glucuronosyltransferase 1A3 (Homo sapiens, UniProt P35503).
T1 sequence (P35503 whole entry): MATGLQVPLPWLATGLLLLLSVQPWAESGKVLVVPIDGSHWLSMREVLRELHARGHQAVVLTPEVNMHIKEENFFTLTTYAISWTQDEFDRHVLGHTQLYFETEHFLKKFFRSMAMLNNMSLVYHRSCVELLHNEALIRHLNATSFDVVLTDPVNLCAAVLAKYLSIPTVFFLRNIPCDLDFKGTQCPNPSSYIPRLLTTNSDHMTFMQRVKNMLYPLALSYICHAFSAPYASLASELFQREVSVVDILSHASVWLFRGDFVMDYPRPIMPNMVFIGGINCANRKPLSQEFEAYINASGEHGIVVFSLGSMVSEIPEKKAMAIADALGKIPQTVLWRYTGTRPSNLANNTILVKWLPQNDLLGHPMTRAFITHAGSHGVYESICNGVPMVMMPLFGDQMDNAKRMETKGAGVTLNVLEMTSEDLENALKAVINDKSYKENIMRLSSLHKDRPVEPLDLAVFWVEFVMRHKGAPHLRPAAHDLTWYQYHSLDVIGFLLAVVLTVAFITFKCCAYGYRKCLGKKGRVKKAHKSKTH
The data set is described as follows: Drug metabolism assessed as human UGT1A3-mediated N-glucuronide-triclocarban formation expressed in baculovirus infected insect sf9 cells incubated for 5 mins prior to UDPGA addition measured after 5 to 30 mins by LC-UV analysis. The data set is classed as ADME. A digest of the protocol: as §1

Data set [4] addresses T2, UDP-glucuronosyltransferase 1A8 (Homo sapiens, UniProt Q9HAW9).
T2 sequence (Q9HAW9 whole entry): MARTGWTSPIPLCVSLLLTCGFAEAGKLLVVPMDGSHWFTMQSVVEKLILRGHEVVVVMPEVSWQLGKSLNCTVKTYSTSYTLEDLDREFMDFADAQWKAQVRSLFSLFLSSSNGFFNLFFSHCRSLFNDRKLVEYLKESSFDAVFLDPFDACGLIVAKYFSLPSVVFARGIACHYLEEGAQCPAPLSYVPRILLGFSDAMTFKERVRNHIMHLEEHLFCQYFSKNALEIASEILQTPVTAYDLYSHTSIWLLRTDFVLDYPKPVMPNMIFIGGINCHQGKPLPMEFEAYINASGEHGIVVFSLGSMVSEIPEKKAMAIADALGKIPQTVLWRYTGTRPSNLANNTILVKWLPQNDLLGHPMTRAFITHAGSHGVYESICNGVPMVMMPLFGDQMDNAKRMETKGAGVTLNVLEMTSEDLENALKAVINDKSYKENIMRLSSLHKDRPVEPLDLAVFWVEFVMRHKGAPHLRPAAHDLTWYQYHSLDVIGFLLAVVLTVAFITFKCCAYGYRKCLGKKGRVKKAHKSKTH
The data set is described as follows: Drug metabolism assessed as human UGT1A8-mediated N-glucuronide-triclocarban formation expressed in baculovirus infected insect sf9 cells incubated for 5 mins prior to UDPGA addition measured after 5 to 30 mins by LC-UV analysis. Format: ADME. In a few lines:
as §1

Data set [5] can be described thus: Inhibition of human recombinant soluble epoxide hydrolase using CMNPC as substrate.
A short description of data set [6]: Drug metabolism in human intestinal microsomes assessed as N-glucuronide-triclocarban formation incubated for 5 mins prior to UDPGA addition measured after 5 to 30 mins by LC-UV analysis. Format: ADME, Intestine, Microsome. In a few lines: as §1
The target of data set [7] is T3, UDP-glucuronosyltransferase 2B17 (Homo sapiens, UniProt O75795).
T3 sequence (O75795 whole entry): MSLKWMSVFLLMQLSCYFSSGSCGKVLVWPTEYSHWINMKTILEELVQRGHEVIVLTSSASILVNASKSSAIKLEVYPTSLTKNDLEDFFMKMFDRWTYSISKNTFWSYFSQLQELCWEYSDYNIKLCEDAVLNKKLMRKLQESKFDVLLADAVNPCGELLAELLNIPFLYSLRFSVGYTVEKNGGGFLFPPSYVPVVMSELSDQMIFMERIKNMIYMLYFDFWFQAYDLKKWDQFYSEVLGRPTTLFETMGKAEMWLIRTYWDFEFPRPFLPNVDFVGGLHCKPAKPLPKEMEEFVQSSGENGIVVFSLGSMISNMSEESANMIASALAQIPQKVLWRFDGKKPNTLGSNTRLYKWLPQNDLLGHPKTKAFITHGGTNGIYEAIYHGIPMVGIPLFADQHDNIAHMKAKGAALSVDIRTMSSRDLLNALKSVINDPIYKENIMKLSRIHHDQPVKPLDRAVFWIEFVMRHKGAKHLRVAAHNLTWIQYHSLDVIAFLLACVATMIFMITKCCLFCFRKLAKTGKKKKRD
The data set is described as follows: Drug metabolism assessed as human UGT2B17-mediated N-glucuronide-triclocarban formation expressed in baculovirus infected insect sf9 cells incubated for 5 mins prior to UDPGA addition measured after 5 to 30 mins by LC-UV analysis. Format: ADME. In a few lines:
as §1

A short description of data set [8]: Intrinsic clearance in cynomolgus monkey liver microsomes after 30 mins by LC-ESI-MS analysis. Format: ADME, Macaca fascicularis. Particulars: 0.5 h. In a few lines:
(§2)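 2'-OH-TCC at 0.2, 0.5, 1, 2, 3, 5, 10 and 50 µM incubated with liver microsomes (alamethicin, MgCl2, saccharolactone, UDPGA; 37 °C), sampled at 5, 10, 15 and 30 min. Samples ≥5 µM diluted 1:9 in ACN; LC-ESI-MS. KM and vmax fitted from rate vs concentration; intrinsic clearance derived from these; mean and SD of three.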
(In general: Liver microsomes are vesicles of endoplasmic reticulum, rich in cytochrome P450 enzymes.)

A short description of data set [9]: Drug metabolism in cynomolgus monkey liver microsomes after 30 mins by LC-ESI-MS analysis. Format: ADME, Macaca fascicularis. A digest of the protocol:
as §2

The next data set concerns Liver microsome. The data set is described as follows: (§3) Drug metabolism in Sprague-Dawley rat liver microsomes after 30 mins by LC-ESI-MS analysis. Format: ADME. Particulars: microsomes, 0.5 h. A digest of the protocol:
as §2

Data set [10] is described as follows: as §3. The data set is classed as ADME. Conditions: Sprague-Dawley, liver microsomes. A digest of the protocol: as §2

Regarding `O=C(Nc1ccc(Cl)cc1)Nc1ccc(Cl)c(Cl)c1` [TRICLOCARBAN], the Drug metabolism entry in [1] is on record as “metabolite_detected”; in data set [2] it was “metabolite_not_detected”; in data set [3] it was “metabolite_not_detected”; in [4], “metabolite_not_detected”; in [6], “metabolite_not_detected”; in data set [7], “metabolite_not_detected”. Further, the IC50 – broadly, the concentration needed to halve the response being measured – in [5] was found to be 24 nM.

For the molecule `O=C(Nc1ccc(Cl)c(Cl)c1)Nc1ccc(Cl)cc1O`, the CLH in [8] stood at 19.1 mL/min/mg. Also, the figures for the Michaelis constant (Km) at 0.5 h in data set [9] (liver microsomes) and in data set [10] were 1400 nM and 3.29 µM, respectively. Moreover, the Vmax – broadly, the top rate of the reaction or transport when substrate is in excess – in [9] (microsomes, 0.5 h) is 26.7 nmol/min/mg; in the data set on Liver microsome, 9.42 nmol/min/mg.

The values above are taken from ChEMBL document CHEMBL3525967, “In vitro glucuronidation of the antibacterial triclocarban and its oxidative metabolites” (Drug Metab Dispos, 2012).
